Experiment [1] concerns the target T1, Protein cereblon/Aurora kinase A (Homo sapiens) (UniProt O14965+Q96SW2). The experiment is described as follows: PROTAC activity at AURKA/CRBN in human NGP cells assessed as AURKA degradation at 10 to 1000 nM measured for 24 hrs by immunoblotting analysis. Format: cell-based. The note with it: dose 10-1000 nM. A digest of the protocol: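 NGP cells were seeded at about 2×10^6 per flask, adhered for 48 h, and were then treated for 24 h with DMSO matched. Lysis was in RIPA with protease/phosphatase inhibitors. AURKA was quantified by capillary Simple Western with peak areas normalised to vinculin. Fold change is relative to DMSO (mean ± SD, n = 3).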
For orientation: A western blot detects proteins with antibodies after separation by electrophoresis.

Experiment [2] deals with T1, Protein cereblon/Aurora kinase A (Homo sapiens). The experiment in a line: PROTAC activity at AURKA/CRBN in human NGP cells assessed as increase in pCHK1 level at 10 to 1000 nM measured for 24 hrs by immunoblotting analysis. The conditions noted are these: dose 10-1000 nM. Format: cell-based.
Experiment [3] has as its target T2, N-myc proto-oncogene protein (Homo sapiens) (UniProt P04198).
T2 sequence (whole entry): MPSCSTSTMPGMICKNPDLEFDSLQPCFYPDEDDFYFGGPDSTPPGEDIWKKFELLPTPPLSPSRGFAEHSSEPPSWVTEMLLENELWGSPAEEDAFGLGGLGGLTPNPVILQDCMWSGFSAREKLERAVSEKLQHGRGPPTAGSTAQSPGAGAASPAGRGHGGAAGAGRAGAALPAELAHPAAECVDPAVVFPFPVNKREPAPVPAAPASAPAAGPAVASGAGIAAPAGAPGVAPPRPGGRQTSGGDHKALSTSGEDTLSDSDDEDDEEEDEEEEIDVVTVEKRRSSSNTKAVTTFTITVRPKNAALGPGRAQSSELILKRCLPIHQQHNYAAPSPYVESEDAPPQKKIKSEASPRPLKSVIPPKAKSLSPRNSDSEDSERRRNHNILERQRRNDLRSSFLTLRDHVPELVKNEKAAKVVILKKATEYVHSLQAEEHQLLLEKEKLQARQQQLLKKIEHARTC
The experiment in a line: Induction of MYCN degradation in human NGP cells at 500 nM measured for 72 hrs by Western blot analysis relative to control. Format: cell-based. In outline:
(§1)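 NGP cells were treated with 500 nM compound and harvested at 0, 1, 3, 6, 24, 48 and 72 h. RIPA lysates (35 µg) were run on 10% SDS-PAGE and blotted to nitrocellulose. AURKA and MYCN were probed with vinculin as loading control and quantified by densitometry. Values are percent remaining relative to the DMSO control at each timepoint (n = 3).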

The target of experiment [4] is T1, Protein cereblon/Aurora kinase A (Homo sapiens). The experiment in a line: PROTAC activity at AURKA/CRBN in human NGP cells assessed as increase in H2AX phosphorylation at 10 to 1000 nM measured for 24 hrs by immunoblotting analysis. The experiment is classed as cell-based. The note with it: dose 10-1000 nM.
Experiment [5] shares this target. The experiment in a line: PROTAC activity at AURKA/CRBN in human NGP cells assessed as reduction in AURKA level at 500 nM measured for 1 hr by Western blot analysis. Format: cell-based. On the set-up: scale not given: the % may be the effect or the level left. A digest of the protocol:
as §1

Experiment [6] shares this target. The experiment in a line: PROTAC activity at AURKA/CRBN in human NGP cells assessed as AURKA degradation at 10 to 1000 nM measured for 24 hrs in presence of thalidomide by Western blot analysis. Format: cell-based. The note with it: dose 10-1000 nM.
Experiment [7] can be described thus: Antiproliferative activity against human NGP cells assessed as reduction in cell viability incubated for 48 hrs. Format: functional, cell-based. In outline:
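Cells were grown in RPMI 1640 with 10% FCS and 2 mM L-glutamine. Seeding was 4500 cells/well for NGP, IMR-32 and N206, and 2100 cells/well for SK-N-AS, with adherence overnight. Compound was dispensed over a concentration range in triplicate. Confluence was imaged live for 48 h and normalised to the DMSO control. Absolute IC50 came from a four-parameter variable-slope fit (n = 4).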

Experiment [8] deals with T1, Protein cereblon/Aurora kinase A (Homo sapiens). The experiment in a line: PROTAC activity at AURKA/CRBN in human NGP cells assessed as reduction in AURKA level at 500 nM measured for 48 hrs by Western blot analysis. Set-up: scale not given: the % may be the effect or the level left. Format: cell-based. A digest of the protocol:
as §1

Another experiment deals with NGP. The experiment is described as follows: Induction of apoptosis in human NGP cells assessed as increase in caspase3/7 level at 10 nM incubated for 24 hrs. Format: functional, cell-based. A digest of the protocol: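 NGP cells were seeded at 25,000 cells/well and allowed to adhere overnight. Compound was dispensed in triplicate with DMSO matched. At 24 h, cell-occupied area was imaged live, then a Caspase-Glo 3/7 assay was run using 50 µL reagent per well. Signal is expressed per cell-occupied area.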

The next experiment concerns IMR-32. The experiment is described as follows: Antiproliferative activity against human IMR-32 cells assessed as reduction in cell viability incubated for 48 hrs relative to control. The experiment is classed as functional. A digest of the protocol: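 Cells grown in RPMI 1640 with 10% fetal calf serum, 2 mM L-glutamine and penicillin/streptomycin at 37 °C, 5% CO2. Seeded at 4500 (IMR-32) or 2100 (SK-N-AS) cells/well in 384-well plates and left to adhere overnight. Concentration range dispensed in triplicate. Confluence tracked by IncuCyte live-cell imaging, and 48h values normalized to DMSO. Absolute IC50 taken from a four-parameter variable-slope fit (n = 4).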

A short description of experiment [9]: Antiproliferative activity against human NGP cells assessed as reduction in cell viability incubated for 48 hrs relative to control. The experiment is classed as functional.
Experiment [10] concerns the target T1, Protein cereblon/Aurora kinase A (Homo sapiens). The experiment in a line: PROTAC activity at AURKA/CRBN in human NGP cells assessed as AURKA degradation at 10 to 1000 nM measured for 24 hrs in presence of MK-5108 by Western blot analysis. The conditions noted are these: dose 10-1000 nM. The experiment is classed as cell-based.

Structures are written as SMILES. Calls of active or inactive are those of the source. No cut-off for these calls is given here.

T1 sequence (O14965 whole entry, looked up): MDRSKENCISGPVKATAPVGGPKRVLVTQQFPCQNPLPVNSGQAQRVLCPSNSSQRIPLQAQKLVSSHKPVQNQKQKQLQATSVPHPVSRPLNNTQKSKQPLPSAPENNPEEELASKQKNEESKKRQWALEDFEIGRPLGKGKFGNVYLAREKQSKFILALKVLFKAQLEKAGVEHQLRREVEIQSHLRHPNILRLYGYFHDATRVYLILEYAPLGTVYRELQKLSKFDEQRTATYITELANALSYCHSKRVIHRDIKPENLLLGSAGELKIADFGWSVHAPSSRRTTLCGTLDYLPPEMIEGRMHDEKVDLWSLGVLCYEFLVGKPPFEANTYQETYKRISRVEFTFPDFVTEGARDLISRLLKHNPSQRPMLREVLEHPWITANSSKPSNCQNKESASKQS
T1 sequence (Q96SW2 whole entry, looked up): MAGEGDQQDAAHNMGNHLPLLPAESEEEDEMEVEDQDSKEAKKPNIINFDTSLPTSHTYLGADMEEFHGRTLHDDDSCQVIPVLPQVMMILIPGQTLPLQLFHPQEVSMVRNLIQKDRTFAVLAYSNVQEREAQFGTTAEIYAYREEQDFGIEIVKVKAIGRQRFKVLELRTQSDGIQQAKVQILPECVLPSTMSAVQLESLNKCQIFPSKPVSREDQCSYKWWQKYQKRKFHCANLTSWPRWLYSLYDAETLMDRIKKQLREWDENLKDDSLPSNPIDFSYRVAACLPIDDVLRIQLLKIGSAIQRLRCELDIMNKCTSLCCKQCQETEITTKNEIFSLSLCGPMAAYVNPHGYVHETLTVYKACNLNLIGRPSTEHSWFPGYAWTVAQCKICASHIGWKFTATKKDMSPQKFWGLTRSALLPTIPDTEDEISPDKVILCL

Broadly, the IC50 is the midpoint of a concentration-inhibition curve. Take `O=C1CCC(N2C(=O)c3cccc(OCCOCCOCCOCCNC(=O)[C@]4(Cc5cccc(Nc6nccs6)n5)CC[C@@H](Oc5cccc(Cl)c5F)CC4)c3C2=O)C(=O)N1` (some centres not stated): the outcome (in experiment [1]; in experiment [2]; in experiment [4]; with NGP) was Active. Besides, the Activity in [3] turned out to be 73%; in experiment [5], 7%; in experiment [8] it was 100%. Also, the result in experiment [6] and in experiment [10] was inactive. The IC50 in [7] came to 31.9 nM. For the same molecule, the Emax stood at 14.1% in the experiment with IMR-32 and 27.8% in experiment [9].

For the origin of these results see ChEMBL document CHEMBL5331087, “Targeted AURKA degradation: Towards new therapeutic agents for neuroblastoma” (Eur J Med Chem, 2023).
